From ChEMBL document CHEMBL1153859, “Analogs of JHU75528, a PET ligand for imaging of cerebral cannabinoid receptors (CB1): development of ligands with optimized lipophilicity and binding affinity” (Eur J Med Chem, 2009)
Activity calls are given as the source filed them. The rule behind the calls is not given here.

What was measured:
Cannabinoid receptor 1 [1] = target: T1, Cannabinoid receptor 1 (Homo sapiens, UniProt P21554); test: biochemical; assay type: cell-based, HEK293
[2] = Octanol-phosphate buffer partition coefficient, log D at pH 7.4 by shake-flask method; assay type: physicochemical
Procedure, shortened: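 Octanol/phosphate buffer (pH 7.4) partition by conventional shake-flask; logD7.4 reported as mean ± S.D. of independent assays.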

Cannabinoid receptor 1 [3] = target: T1, Cannabinoid receptor 1; test: Binding affinity to human CB1 receptor assessed as binding potential
[4] = target: Cannabinoid receptor 1 (Mus musculus) (UniProt P47746); test: Antagonist activity at CB1 receptor in C57/BL6 mouse striatum assessed as blockade of WIN-55212-2 induced inhibition of glutamate release at 3 uM by electrophysiology; assay type: functional, tissue-based
Sequence of Cannabinoid receptor 1 (Mus musculus) (P47746 whole entry): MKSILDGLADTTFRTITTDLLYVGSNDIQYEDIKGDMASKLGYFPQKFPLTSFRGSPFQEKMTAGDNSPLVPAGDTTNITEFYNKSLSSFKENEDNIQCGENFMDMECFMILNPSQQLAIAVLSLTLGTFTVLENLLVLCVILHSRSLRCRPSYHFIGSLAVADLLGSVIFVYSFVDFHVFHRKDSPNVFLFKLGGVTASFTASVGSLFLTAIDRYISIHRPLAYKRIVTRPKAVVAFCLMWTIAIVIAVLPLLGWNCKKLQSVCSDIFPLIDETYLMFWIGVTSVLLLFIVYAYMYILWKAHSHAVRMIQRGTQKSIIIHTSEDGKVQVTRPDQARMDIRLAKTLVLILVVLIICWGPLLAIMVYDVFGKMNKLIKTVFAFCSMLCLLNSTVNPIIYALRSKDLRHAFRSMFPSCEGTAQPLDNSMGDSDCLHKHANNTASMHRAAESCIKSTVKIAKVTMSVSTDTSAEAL

[5] = system: Cannabinoid receptor 1 (Macaca mulatta); test: Binding affinity to Rhesus monkey CB1 receptor assessed as binding potential; conditions: tested as the 11C-labelled form
Mus musculus [6] = test: Binding affinity to CB1 receptor in CD1 mouse brainstem at 200 uCi, iv after 60 mins in presence of rimonabant; assay type: functional, organism-based; conditions: tested as the 11C-labelled form
Procedure, shortened: (§1)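 Controls got vehicle. 15 min later [11C] tracer (~7.4 MBq, ~200 μCi; ~300 GBq/μmol) was given i.v.; n=3 per group. Brains were harvested at 60 min and regions dissected on ice, then γ-counted against injectate standards as %ID/g tissue. Single-factor ANOVA, p ≤ 0.05.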

Mus musculus [7] = test: Binding affinity to CB1 receptor in CD1 mouse hippocampus at 200 uCi, iv after 60 mins in presence of rimonabant; assay type: functional, organism-based; conditions: tested as the 11C-labelled form
Procedure, shortened: as §1

T1 sequence (P21554 whole entry): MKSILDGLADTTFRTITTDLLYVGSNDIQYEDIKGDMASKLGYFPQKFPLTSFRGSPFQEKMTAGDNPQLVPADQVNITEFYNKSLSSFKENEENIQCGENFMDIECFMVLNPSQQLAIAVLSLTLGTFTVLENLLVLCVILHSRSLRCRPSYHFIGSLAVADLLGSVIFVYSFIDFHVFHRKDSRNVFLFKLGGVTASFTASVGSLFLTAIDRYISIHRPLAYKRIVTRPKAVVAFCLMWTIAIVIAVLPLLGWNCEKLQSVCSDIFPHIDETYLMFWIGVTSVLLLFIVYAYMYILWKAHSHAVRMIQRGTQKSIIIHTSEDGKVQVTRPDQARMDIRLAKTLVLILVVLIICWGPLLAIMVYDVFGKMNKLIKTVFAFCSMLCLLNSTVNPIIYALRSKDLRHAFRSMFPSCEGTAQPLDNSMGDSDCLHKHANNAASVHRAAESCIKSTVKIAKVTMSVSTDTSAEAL

SMILES: N#Cc1c(C(=O)NN2CCOCC2)nn(-c2ccc(Cl)cc2Cl)c1-c1ccc(I)cc1
- Ki (Cannabinoid receptor 1 [1]): 131 nM
- logD [2]: 3.2

SMILES: COc1ccc(-c2c(C#N)c(C(=O)NN3CCCCC3)nn2-c2ccc(F)cc2Cl)cc1
- Ki (Cannabinoid receptor 1 [1]): 13 nM
- logD [2]: 2.8

SMILES: CCCCCCC(C)(C)c1cc(O)c2c(c1)OC(C)(C)[C@@H]1CC=C(CO)C[C@@H]21
- Ki (Cannabinoid receptor 1 [1]): 1.5 nM

SMILES: N#Cc1c(C(=O)NN2CCCCC2)nn(-c2ccc(Cl)cc2Cl)c1-c1ccc(Br)cc1
- Ki (Cannabinoid receptor 1 [1]): 14 nM
- logD [2]: 3.7

SMILES: N#Cc1c(C(=O)NN2CCCCC2)nn(-c2ccc(Cl)cc2Cl)c1-c1ccc(OCF)cc1
- Ki (Cannabinoid receptor 1 [1]): 10.3 nM
- logD [2]: 2.9

SMILES: COc1ccc(-c2c(C#N)c(C(=O)NN3CCCCC3)nn2-c2ccccc2Br)cc1
- Ki (Cannabinoid receptor 1 [1]): 4.7 nM
- logD [2]: 3.4

SMILES: N#Cc1c(C(=O)NN2CCOCC2)nn(-c2ccc(Cl)cc2Cl)c1-c1ccc(Br)cc1
- Ki (Cannabinoid receptor 1 [1]): > 1000 nM
- logD [2]: 3.1

SMILES: Cc1c(C(=O)NN2CCOCC2)nn(-c2ccc(Cl)cc2Cl)c1-c1ccc(I)cc1
- Activity (Cannabinoid receptor 1 [3]; tested as the 123I-labelled form): 0.21
- Activity (Cannabinoid receptor 1 [3]; tested as the 124I-labelled form): 0.37

SMILES: COc1ccc(-c2c(C#N)c(C(=O)NN3CCCCC3)nn2-c2ccc(Cl)cc2Cl)cc1 [JHU-75528]
- Ki (Cannabinoid receptor 1 [1]): 11 nM
- Activity [4]: Active
- Activity [5]: 0.6

SMILES: N#Cc1c(C(=O)NN2CCCCC2)nn(-c2ccc(Cl)cc2Cl)c1-c1ccc(Cl)cc1
- Ki (Cannabinoid receptor 1 [1]): 24 nM
- logD [2]: 3.5

SMILES: N#Cc1c(C(=O)NN2CCCCC2)nn(-c2ccc(Cl)cc2Cl)c1-c1ccc(I)cc1
- Ki (Cannabinoid receptor 1 [1]): 33 nM
- logD [2]: 3.9

SMILES: COc1ccc(-c2c(C#N)c(C(=O)NN3CCCCC3)nn2-c2ccc(F)cc2Br)cc1
- Ki (Cannabinoid receptor 1 [1]): 32 nM
- logD [2]: 2.9

SMILES: COc1ccc(-c2c(C#N)c(C(=O)NN3CCCC3)nn2-c2ccc(Cl)cc2Cl)cc1
- Ki (Cannabinoid receptor 1 [1]): 2 nM
- Activity (Mus musculus [6]): Active
- Activity (Mus musculus [7]): inactive

SMILES: COc1ccc(-c2c(C(N)=O)c(C(=O)NN3CCCCC3)nn2-c2ccccc2Br)cc1
- Ki (Cannabinoid receptor 1 [1]): > 10000 nM
- logD [2]: 2.5
